Experimental data as given in publication PMC7725269 (ACS biomaterials science & engineering, 2019).

Assays:
T47D cells = experiment: Annexin V apoptosis flow cytometry; format: cell-based; details: 1 μM PA 1 or equivalent paclitaxel
human recombinant DR5 = human recombinant DR5 (Homo sapiens, UniProt O14763); experiment: Surface plasmon resonance against immobilized DR5; format: binding; details: SPR, immobilized DR5, running buffer pH 7.0
In short: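 About 2000 RU of recombinant human DR5 was EDC/NHS-coupled to a dextran chip from 10 ug/mL in 15 mM Na acetate pH 5.6, then ethanolamine-capped. Running buffer was 10 mM phosphate, 150 mM NaCl, 3 mM EDTA, 0.01% Tween 20. Analytes were quantified by A280 and tested at 62 nM targeting PA. Association was 8 min and dissociation 10 min at 30 uL/min, with 25 mM HCl 30 s regeneration.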

Sequence of human recombinant DR5 (O14763 56-440): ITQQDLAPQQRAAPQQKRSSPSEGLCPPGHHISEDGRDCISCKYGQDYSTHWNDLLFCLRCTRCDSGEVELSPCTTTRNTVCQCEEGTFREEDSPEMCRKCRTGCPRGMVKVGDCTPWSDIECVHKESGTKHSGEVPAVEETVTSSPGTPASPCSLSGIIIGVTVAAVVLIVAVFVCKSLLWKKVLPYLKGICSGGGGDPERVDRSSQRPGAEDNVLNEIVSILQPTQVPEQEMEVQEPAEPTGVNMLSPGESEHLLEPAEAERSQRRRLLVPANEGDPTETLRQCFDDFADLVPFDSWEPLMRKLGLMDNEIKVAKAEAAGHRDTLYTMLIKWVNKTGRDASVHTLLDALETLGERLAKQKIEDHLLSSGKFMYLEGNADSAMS

Molecule	Annexin V binding / cell death (in words) (T47D cells)	Binding to DR5 (in words) (human recombinant DR5)
CC(=O)O[C@H]1C(=O)[C@@]2(C)[C@H]([C@H](OC(=O)c3ccccc3)[C@]3(O)C[C@H](OC(=O)[C@H](O)[C@@H](NC(=O)c4ccccc4)c4ccccc4)C(C)=C1C3(C)C)[C@]1(OC(C)=O)CO[C@@H]1C[C@@H]2O [Paclitaxel, paclitaxel]	statistically significant increase in annexin V binding	–
PEG2000-E2A6K(C12) [PA 4]	–	did not show any binding
